Measurements: article PMC6357737 (Science Advances, 2019)

What was measured:
[1] = system: ACHN; assay: Proliferation assay of RCC line ACHN; format: cell-based, human; details: 2 days
Method in brief: (§1)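 Lines were kept in RPMI-1640/10% FBS and plated 1 day before treatment. Seeding per well: Caki-2 and A704 at 2.0 × 10^4; 786-O, A498, 769-P and ACHN at 1.0 × 10^4; RCC4+vec at 0.7 × 10^4; RCC4+VHL at 0.8 × 10^4. Two days after dosing, cells were stained with Hoechst 33342 (2 μg/ml, 1 h) and counted by imaging.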

[2] = system: Bmal1-dLuc U2OS cells; assay: Cell-based circadian assay, Bmal1-dLuc reporter; design: species or system human
Method in brief: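 Stable U2OS Bmal1-dLuc cells were seeded at 3000 per well in DMEM/10% FBS. After 2 days, B27/HEPES explant medium with 0.2 or 1 mM luciferin (pH 7.2) was added, plus compound (final 0.7% DMSO). Luminescence was read every 100 min for 5 days, first day excluded. Period came from curve fitting; intensity was averaged over the run; n = 4. LogEC50 was from sigmoidal fits of threefold 12-point series.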

[3] = system: A704; assay: Proliferation assay of RCC line A704; format: cell-based, human; details: A704, 2 days
Method in brief: as §1

[4] = system: Caki-2; assay: Proliferation assay of RCC line Caki-2; format: cell-based, human; details: Caki-2, 2 days
Method in brief: as §1

[5] = molecular target: CLK2 (Homo sapiens, UniProt P49760); assay: In vitro CLK2 kinase assay; format: biochemical
Chain of CLK2 (P49760 whole entry): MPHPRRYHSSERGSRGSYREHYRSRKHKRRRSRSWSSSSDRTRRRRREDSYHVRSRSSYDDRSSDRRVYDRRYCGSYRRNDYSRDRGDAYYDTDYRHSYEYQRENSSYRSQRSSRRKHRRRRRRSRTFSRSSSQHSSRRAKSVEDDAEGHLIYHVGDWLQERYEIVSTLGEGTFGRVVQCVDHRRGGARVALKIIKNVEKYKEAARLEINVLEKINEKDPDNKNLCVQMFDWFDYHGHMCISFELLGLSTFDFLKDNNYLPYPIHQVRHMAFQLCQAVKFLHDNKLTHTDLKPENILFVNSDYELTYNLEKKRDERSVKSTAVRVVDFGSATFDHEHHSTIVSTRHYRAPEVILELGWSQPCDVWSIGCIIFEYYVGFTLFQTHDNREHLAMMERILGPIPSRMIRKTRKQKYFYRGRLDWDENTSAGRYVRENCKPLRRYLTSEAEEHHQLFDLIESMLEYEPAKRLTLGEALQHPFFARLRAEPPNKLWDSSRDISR

[6] = system: RCC4+VHL; assay: Proliferation assay of RCC line RCC4+VHL; format: cell-based, human; details: 2 days
Method in brief: as §1

[7] = system: PER2; assay: Phosphoproteomics of Flag-tagged PER2 in HEK293T cells; format: cell-based, mouse; details: full-length PER2, 8 μM, 24 h (table S1)
Method in brief: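 HEK293T cells were reverse-transfected (Lipofectamine 2000) with C-terminal 3XFlag-tagged mouse PER2 plus CK2α. After 24 h, they received 0 or 8 μM compound for 24 h. Lysis was in 1% NP-40 buffer (pH 8.0) with phosphatase inhibitors, followed by anti-Flag immunoprecipitation and LC-MS/MS after four-protease digestion. Phosphorylation was expressed as phosphopeptide/total peptide spectra, and the effect as the treated/control ratio.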

[8] = system: 59 kinases from a variety of classes; assay: Kinase profiling, panel of 60 kinases; format: biochemical; details: 5 μM
[9] = molecular target: recombinant CK2 (α2β2 tetramer) (Homo sapiens, UniProt P68400); format: binding; details: recombinant CK2, agarose-conjugated GO457, immunoblot
Chain of recombinant CK2 (α2β2 tetramer) (P68400 whole entry): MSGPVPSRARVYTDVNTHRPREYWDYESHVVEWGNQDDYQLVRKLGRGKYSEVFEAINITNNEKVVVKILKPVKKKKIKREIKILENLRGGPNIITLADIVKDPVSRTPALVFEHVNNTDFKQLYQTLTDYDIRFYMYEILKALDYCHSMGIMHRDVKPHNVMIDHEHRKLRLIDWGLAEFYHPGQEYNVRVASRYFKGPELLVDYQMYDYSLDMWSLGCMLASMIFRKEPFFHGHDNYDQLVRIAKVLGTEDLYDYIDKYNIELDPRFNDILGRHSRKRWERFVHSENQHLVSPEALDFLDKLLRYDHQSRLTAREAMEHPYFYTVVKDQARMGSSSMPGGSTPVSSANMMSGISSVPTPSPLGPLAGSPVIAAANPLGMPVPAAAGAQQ
Chain of recombinant CK2 (α2β2 tetramer) (P67870 whole entry partner): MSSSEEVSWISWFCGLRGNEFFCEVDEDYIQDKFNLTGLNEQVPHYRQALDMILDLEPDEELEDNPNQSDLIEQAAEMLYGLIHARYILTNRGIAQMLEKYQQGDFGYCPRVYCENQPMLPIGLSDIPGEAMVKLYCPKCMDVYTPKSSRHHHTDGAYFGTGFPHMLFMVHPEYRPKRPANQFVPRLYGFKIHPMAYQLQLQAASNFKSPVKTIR

[10] = system: BMAL1 S90; assay: BMAL1 S90 phosphorylation immunoblot in NIH-3T3 cells; format: cell-based, mouse; details: 10 μM, different times
Method in brief: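 NIH-3T3 cells were exposed to 10 μM test compound for varying times. Lysates were immunoprecipitated with anti-BMAL1 antibody, then immunoblotted with anti-P-BMAL1-S90 and anti-BMAL1 antibodies. Protein was quantified by Bradford.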

[11] = system: A498; assay: Proliferation assay of RCC line A498; format: cell-based, human; details: A498, 2 days
Method in brief: as §1

[12] = system: Per2 knockout cells differentiated from ES cells; assay: Circadian assay in Per2 knockout cells differentiated from Bmal1-Luc ES cells; format: cell-based, mouse
Method in brief: (§2)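 ES cells were kept on feeder fibroblasts; Per2 was disrupted by CRISPR-Cas9 in Bmal1-Luc ES cells. Embryoid bodies formed over 2 days in low-attachment wells, then grew 26 days on gelatin. On day 28, cells got 100 nM dexamethasone for 1 h, then 0.2 mM luciferin with compound. Luminescence was integrated 1 min every 20 min; period came from sine-wave fitting. Replicates: Per2::LucSV n = 4; Per2 knockout versus wild-type n = 3 to 4.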

[13] = system: 786-O; assay: Proliferation assay of RCC line 786-O; format: cell-based, human; details: 2 days
Method in brief: as §1

[14] = molecular target: T1, CK2 (Homo sapiens, UniProt P19784+P68400); assay: Cellular CK2 activity, anti-phospho CK2 substrate immunoblot, U2OS; format: cell-based; details: U2OS cells, 24 hours, concentrations similar to those that affected circadian period
T1 sequence (P68400 whole entry): as the sequence (P68400 whole entry) above
T1 sequence (P19784 whole entry): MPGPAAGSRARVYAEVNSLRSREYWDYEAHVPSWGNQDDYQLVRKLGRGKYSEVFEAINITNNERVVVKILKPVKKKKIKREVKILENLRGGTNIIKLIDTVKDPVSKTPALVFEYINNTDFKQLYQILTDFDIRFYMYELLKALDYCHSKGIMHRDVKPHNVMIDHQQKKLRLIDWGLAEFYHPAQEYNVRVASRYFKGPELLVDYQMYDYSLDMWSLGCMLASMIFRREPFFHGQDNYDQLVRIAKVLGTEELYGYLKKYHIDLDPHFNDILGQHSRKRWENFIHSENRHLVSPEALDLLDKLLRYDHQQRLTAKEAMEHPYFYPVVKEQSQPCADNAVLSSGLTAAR
T1 sequence (P67870 whole entry partner): as the sequence (P67870 whole entry partner) above

[15] = system: PKA (protein kinase A); assay: Anti-phospho PKA substrate immunoblot, HEK293T; format: cell-based, human; details: HEK293T cells, 24 hours
Method in brief: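 HEK293T cells exposed to a range of test compound concentrations for 24 hours. Lysates were immunoblotted with anti-phospho CK2 substrate antibody, then the membrane was reprobed with anti-phospho PKA substrate and anti-β-actin antibodies.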

[16] = molecular target: PIM2 (Homo sapiens, UniProt Q9P1W9); assay: In vitro PIM2 kinase assay; format: biochemical
Chain of PIM2 (Q9P1W9 whole entry): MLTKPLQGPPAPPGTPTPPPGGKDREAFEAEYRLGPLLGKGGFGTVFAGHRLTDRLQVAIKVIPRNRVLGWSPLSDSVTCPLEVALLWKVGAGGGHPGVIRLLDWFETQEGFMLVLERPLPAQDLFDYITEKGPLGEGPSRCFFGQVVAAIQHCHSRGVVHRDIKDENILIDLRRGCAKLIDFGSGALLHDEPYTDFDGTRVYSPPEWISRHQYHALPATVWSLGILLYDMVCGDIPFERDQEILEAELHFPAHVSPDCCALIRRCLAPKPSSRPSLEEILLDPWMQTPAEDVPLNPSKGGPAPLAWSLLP
Method in brief: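 Kinase-Glo assay measuring remaining ATP. Compound was added (final 5% DMSO) and reactions were started with ATP (final 3 μM). PIM2 ran at 30°C for 3 h. The CK2 comparator used CK2 (1.5 ng/μl) with 50 μM substrate peptide in 40 mM tris, 10 mM MgCl2, 0.5 mM DTT, 150 mM NaCl, pH 7.5, at 37°C for 1.5 h.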

[17] = system: Per2-dLuc U2OS cells; assay: Cell-based circadian assay, Per2-dLuc reporter; design: species or system human
[18] = system: MLL-AF9 leukemia cells; assay: Proliferation assay of MLL-AF9 leukemia cells; format: cell-based; details: mouse MLL-AF9 leukemia cells, 2 days
Method in brief: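 GFP-positive MLL-AF9 leukemia cells were taken from leukemic mouse bone marrow and kept in IMDM/10% FBS with SCF 20 ng/ml and mIL-3, mIL-6 and GM-CSF at 10 ng/ml each. Cells were plated at 2.0 × 10^4 per well with compound, incubated at 37°C for 2 days, then counted by flow cytometry.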

[19] = system: RCC4+vec; assay: Proliferation assay of RCC line RCC4+vec; format: cell-based, human; details: 2 days
Method in brief: as §1

[20] = system: MLL-AF9 tissues (spleen and bone marrow explants); format: cell-based, mouse; details: MLL-AF9 tissues relative to the control
Method in brief: (§3)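 Explants: spleen and bone marrow from transplant mice. MLL-AF9 leukemia cells derived from Per2::Luc bone marrow were serially transplanted into nonreporter C57BL/6J mice. Controls were C57BL/6J recipients of Per2::Luc bone marrow, used 3 months later. Tissue was cultured in luciferin explant medium with compound (0.24% DMSO final). Luminescence was read every 30 min for 5 days, first day excluded. Period was curve-fitted; intensity was averaged over the run. MLL-AF9 n = 11; control n = 10 to 20.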

[21] = system: control spleen and bone marrow explants; assay: Per2::Luc rhythms in control spleen and bone marrow explants; format: cell-based, mouse
Method in brief: as §3

[22] = molecular target: CK2 (Homo sapiens, UniProt P68400); assay: biochemical
Chain of CK2 (Homo sapiens, UniProt P68400) (P68400 whole entry): as the sequence (P68400 whole entry) above
Chain of CK2 (Homo sapiens, UniProt P68400) (P67870 whole entry partner): as the sequence (P67870 whole entry partner) above

[23] = system: cells differentiated from Per2::LucSV knock-in ES cells; assay: Circadian assay in differentiated ES cells; format: cell-based, mouse
Method in brief: as §2

[24] = system: LSK hematopoietic progenitor cells; assay: Proliferation assay of LSK hematopoietic progenitor cells; format: cell-based, mouse; details: LSK hematopoietic progenitor cells (normal counterpart), 2 days
Method in brief: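 LSK progenitors were maintained in StemSpan with SCF and TPO (100 ng/ml each). Cells were plated at 1.0 × 10^4 per well with compound, held at 37°C for 2 days, then counted by flow cytometry.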

[25] = system: OCI-AML3; assay: Proliferation assay of OCI-AML3 cells; format: cell-based, human; details: OCI-AML3, 4 days
Method in brief: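 OCI-AML3 cells were kept in MEM alpha/20% FBS, plated at 1.0 × 10^4 per well with compound, and incubated at 37°C for 4 days. Viability was read with Cell Counting Kit-8.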

[26] = molecular target: CKIα (Homo sapiens, UniProt P48729); assay: In vitro CKIα kinase assay; format: biochemical
Chain of CKIα (P48729 whole entry, species assumed): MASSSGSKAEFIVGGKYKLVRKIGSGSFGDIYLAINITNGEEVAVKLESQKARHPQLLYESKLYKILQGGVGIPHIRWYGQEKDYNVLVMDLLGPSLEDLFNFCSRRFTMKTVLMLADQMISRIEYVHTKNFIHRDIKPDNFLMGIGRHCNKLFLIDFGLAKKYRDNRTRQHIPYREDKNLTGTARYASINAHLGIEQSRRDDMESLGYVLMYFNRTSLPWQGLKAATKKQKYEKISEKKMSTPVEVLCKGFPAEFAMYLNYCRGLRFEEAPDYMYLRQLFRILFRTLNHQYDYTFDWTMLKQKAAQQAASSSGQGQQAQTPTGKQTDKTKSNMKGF

[27] = molecular target: CKIδ (Homo sapiens, UniProt P48730); assay: In vitro CKIδ kinase assay; format: biochemical
Chain of CKIδ (P48730 whole entry, species assumed): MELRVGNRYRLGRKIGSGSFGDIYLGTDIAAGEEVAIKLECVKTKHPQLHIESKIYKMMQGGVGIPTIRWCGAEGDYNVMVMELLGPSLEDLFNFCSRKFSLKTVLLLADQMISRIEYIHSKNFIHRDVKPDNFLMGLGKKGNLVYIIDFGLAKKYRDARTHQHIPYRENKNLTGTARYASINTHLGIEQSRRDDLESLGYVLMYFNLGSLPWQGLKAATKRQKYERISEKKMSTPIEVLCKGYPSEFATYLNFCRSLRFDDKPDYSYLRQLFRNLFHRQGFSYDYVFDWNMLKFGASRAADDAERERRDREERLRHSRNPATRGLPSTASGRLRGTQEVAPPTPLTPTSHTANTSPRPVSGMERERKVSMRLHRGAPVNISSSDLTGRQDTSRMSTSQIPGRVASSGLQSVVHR

[28] = system: CK2α (CSNK2A1), CK2α′ (CSNK2A2), CK2β (CSNK2B), and GSK-3β (GSK3B); format: binding, human; details: U2OS cell lysate, 50 μM free compound
Method in brief: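 Unsynchronized confluent U2OS cells (1.6 × 10^8) were Dounce-homogenized in MOPS/EGTA/MgCl2/DTT buffer (pH 7.2) and sonicated. NP-40 was added to 0.5%, and the extract was cleared at 14,000g. Halves were preincubated with 0 or 50 μM free compound (0.5% DMSO) at 4°C for 30 min, then with the agarose-conjugated probe for 1 h. Bound proteins were in-gel digested for nanoLC-MS/MS; two independent experiments.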

[29] = system: 769-P; assay: Proliferation assay of RCC line 769-P; format: cell-based, human; details: 2 days
Method in brief: as §1

[30] = molecular target: CRY1 (Mus musculus, UniProt P97784); assay: CRY1 degradation assay; format: cell-based; details: CRY1-LUC HEK293 cells, 24 h
Chain of CRY1 (P97784 whole entry): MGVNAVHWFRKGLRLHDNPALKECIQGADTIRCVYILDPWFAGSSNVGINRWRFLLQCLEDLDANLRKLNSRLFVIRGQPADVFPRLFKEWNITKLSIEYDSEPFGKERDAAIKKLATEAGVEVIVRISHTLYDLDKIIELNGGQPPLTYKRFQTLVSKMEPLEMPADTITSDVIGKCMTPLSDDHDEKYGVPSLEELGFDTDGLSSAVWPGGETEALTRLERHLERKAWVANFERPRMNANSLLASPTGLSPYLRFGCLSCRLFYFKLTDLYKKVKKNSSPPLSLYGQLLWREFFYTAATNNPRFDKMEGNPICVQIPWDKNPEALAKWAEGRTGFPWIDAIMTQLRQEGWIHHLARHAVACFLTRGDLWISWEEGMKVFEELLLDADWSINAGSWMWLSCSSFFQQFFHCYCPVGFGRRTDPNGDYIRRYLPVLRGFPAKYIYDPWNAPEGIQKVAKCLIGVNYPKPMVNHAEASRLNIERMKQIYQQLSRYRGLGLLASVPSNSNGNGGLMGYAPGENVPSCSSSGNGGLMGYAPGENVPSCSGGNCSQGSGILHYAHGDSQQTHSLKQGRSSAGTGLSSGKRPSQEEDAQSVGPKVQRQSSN

[31] = molecular target: T1, CK2; assay: Cellular CK2 activity, anti-phospho CK2 substrate immunoblot, HEK293T; format: cell-based; details: HEK293T cells, 24 hours, various concentrations
[32] = system: lung explants from Per2::Luc mice; assay: Circadian rhythms in lung explants; format: cell-based, mouse
Method in brief: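 Lung pieces from Per2::Luc knock-in mice were cultured in luciferin-containing explant medium with compound (final 0.24% DMSO). Luminescence was recorded every 30 min for 5 days, excluding the first day. Period was derived by curve fitting.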

[33] = molecular target: GSK-3β (Homo sapiens, UniProt P49841); assay: Kinase profiling; format: biochemical; details: 5 μM
Chain of GSK-3β (P49841 whole entry): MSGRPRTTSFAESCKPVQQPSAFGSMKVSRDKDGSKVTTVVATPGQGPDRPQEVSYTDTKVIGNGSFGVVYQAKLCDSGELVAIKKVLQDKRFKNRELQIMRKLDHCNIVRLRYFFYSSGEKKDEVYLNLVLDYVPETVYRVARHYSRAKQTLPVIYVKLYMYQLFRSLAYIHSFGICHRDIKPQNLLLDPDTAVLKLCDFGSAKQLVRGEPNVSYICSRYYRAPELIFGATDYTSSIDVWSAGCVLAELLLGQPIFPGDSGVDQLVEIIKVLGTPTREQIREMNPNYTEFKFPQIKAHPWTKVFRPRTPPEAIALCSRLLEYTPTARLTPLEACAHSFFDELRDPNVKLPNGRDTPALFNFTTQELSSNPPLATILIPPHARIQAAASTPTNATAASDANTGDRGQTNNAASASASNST

SMILES: O=C(O)c1ccc2c(c1)nc(Nc1cccc(Cl)c1)c1ccncc12 [CX-4945, reference compound]
- Cell growth [1]: less of an effect
- Effect on luminescence (reporter signal intensity) ([2]; vs DMSO control): severe reduction in luminescence
- Cell growth [3]: less of an effect
- Cell growth [4]: inhibited growth

SMILES: CN(C)c1nc2c(Br)c(Br)c(Br)c(Br)c2[nH]1 [DMAT, reference compound]
- Effect on luminescence (reporter signal intensity) ([2]; vs DMSO control): severe reduction in luminescence

SMILES: COc1cc(/C=N/n2c(SC)nnc2-c2ccccc2)c(Br)cc1O [GO289]
- IC50 [5]: > 50 µM
- Cell growth [6]: less affected
- Phosphorylation of PER2 T12/S13 and S53 (previously reported CK2 sites) [7]: either unchanged or up-regulated
- Effect on the activity of 59 kinases [8]: only a moderate or minor effect
- Competition of CK2 interaction with affinity probe [9]: blocked by increasing concentrations of free GO289
- BMAL1 S90 phosphorylation (immunoblot) [10]: down-regulation
- Cell growth [11]: strongly inhibited
- Period lengthening of Bmal1-Luc rhythms in Per2 knockout vs wild-type cells [12]: slightly enhanced
- Cell growth [13]: less affected
- Cellular CK2 activity (anti-phospho CK2 substrate antibody) [14]: Inhibition of cellular CK2 activity
- Signal of anti-phospho PKA substrate antibody [15]: not affected by GO289
- IC50 [16]: 13 µM
- IC50 ratio against CK2 over PIM family kinase (PIM2) ([16]; PIM2 IC50 relative to CK2 IC50): > 1000
- Effect on circadian period [17]: dose-dependent lengthening of circadian period
- Cell growth [1]: less affected
- Cell growth [18]: significantly reduced growth
- Effect on circadian period [2]: dose-dependent lengthening of circadian period
- Effect on luminescence (reporter signal intensity) ([2]; vs DMSO control): little effect on luminescence
- Lengthening of circadian period ([2]; vs DMSO control): more than 12 hours
- Cell growth [19]: less affected
- Luminescence intensity of Per2::Luc reporter [20]: severe reduction in luminescence
- Effect on circadian period [21]: lengthened circadian period
- Cell growth [3]: less affected
- IC50 [22]: 0.007 µM
- Effect on circadian period [23]: lengthened periods
- Cell growth [24]: much less affected
- Cell growth [25]: sensitive to GO289
- Effect on CKIα activity in vitro [26]: minor effects
- Effect on CKIδ activity in vitro [27]: minor effects
- Competition of protein interactions with affinity probe [28]: blocked by free GO289
- Cell growth [29]: strongly inhibited
- CRY1 stabilization in cell-based degradation assay [30]: no stabilization of CRY1
- Cell growth [4]: strongly inhibited
- Phosphorylation of CK2 substrates (anti-phospho CK2 substrate antibody) [31]: reduced by GO289 in a dose-dependent manner
- Effect on circadian period [32]: lengthened periods
- Effect on GSK-3β activity [33]: minor effect

SMILES: Cc1cc2sc(NC(=O)Cc3ccccc3)nc2cc1Cl [LH846, reference compound]
- Phosphorylation of CK2 substrates (anti-phospho CK2 substrate antibody) [31]: neither the CKIδ inhibitor LH846 nor the GSK-3 inhibitor CHIR-99021 altered the CK2-specific phosphorylation pattern

SMILES: COc1cc(/C(C)=N/n2c(SC)nnc2-c2ccccc2)c(Br)cc1O [compound 27]
- CK2 inhibitory activity in vitro ([22]; in vitro CK2 kinase assay (fig. S5)): complete loss of CK2 inhibition
